# Measured values pooled from the literature.
# Lines come from different studies, so protocols differ.
# Cell line: HCT-116
# Effect on: cell growth or viability
Compound,assay,setting,IC50
FC(F)(F)c1ccc(C(c2c[nH]c3ccccc23)c2c[nH]c3ccccc23)cc1,ATP luminescence,22 h,9.3 µM
Cc1c(OCC(F)(F)F)ccnc1COc1ccc(NC(=O)Nc2ccc(F)cc2)cc1,MTT,72 h,6.35 µM
Cc1cc(C)n(-c2nc(Nc3ccc(Br)cc3)nc(N3CCOCC3)n2)n1,MTT,72 h,0.5 µM
O=c1cc(-c2ccc(O)c(O)c2)oc2cc(O)cc(O)c12,WST-1,48 h,11.1 µM
CSc1nc(/N=C/c2cc([N+](=O)[O-])ccc2O)n(-c2ccc(C(=O)O)cc2)n1,MTT,,60.3 µM
CC1=C(O)C(=O)C=C2C1=CC=C1[C@@]2(C)CC[C@@]2(C)[C@@H]3C[C@](C)(C(=O)OCCCBr)CC[C@]3(C)CC[C@]12C,MTT,48 h,0.52 µM
O=c1[nH]cc(F)c(=O)[nH]1,WST-1,48 h,9.5 µM
O=c1cc(CCl)c2ccc(O)cc2o1,MTT,36 h,8.47 µM
O=C(NC(=S)N1CCCCC1)c1ccc2ccccc2c1,,48 h,9.12 µM
Cn1c(-c2nnc(NC(=O)c3cc4c([nH]c5ccccc54)c(-c4ccccc4)n3)s2)cc2ccccc21,MTT,72 h,10.3 µM
CC(C)[C@H](N)c1nc2cc(-c3ccncc3F)sc2c(=O)[nH]1,MTT,,0.158 µM
O=C(NC(=S)N1CCCC1)c1ccc2ccccc2c1,,48 h,6.22 µM
COc1ccc(-c2nc(C(=O)Nc3nnc(-c4cc5ccccc5n4C)s3)cc3c2[nH]c2ccccc23)cc1,MTT,72 h,8.07 µM
C=CC(=O)Nc1cccc(Nc2nc(Nc3ccc(OCCOC)cc3)ncc2F)c1,,,6.79 µM
CCn1c(-c2nnc(NC(=O)c3cc4c([nH]c5ccccc54)c(-c4ccc(C)cc4)n3)s2)cc2ccccc21,MTT,72 h,15.1 µM
Cc1c(OCC(F)(F)F)ccnc1COc1ccc(NC(=O)Nc2ccc(Cl)c(C(F)(F)F)c2)cc1,MTT,72 h,5.6 µM
CC1=C(O)C(=O)C=C2C1=CC=C1[C@@]2(C)CC[C@@]2(C)[C@@H]3C[C@](C)(C(=O)OCCCN4C(=O)C5C=CC=CC5C4=O)CC[C@]3(C)CC[C@]12C (some centres unmarked),MTT,48 h,0.64 µM
COc1cc(-c2nc(C(=O)Nc3nnc(-c4cc5ccccc5n4C)s3)cc3c2[nH]c2ccccc23)cc(OC)c1OC,MTT,72 h,6.11 µM
COc1cc(CNC(=O)CCCC/C=C/C(C)C)ccc1O,SRB,,40.2 µM
CC(C)n1c(/C=C/C(O)CC(O)CC(=O)O)c(-c2ccc(F)cc2)c2ccccc21 (centres unmarked),SRB,72 h,7.06 µg/mL
O=C(O)c1ccc(-n2nc(Oc3ccccc3)nc2/N=C/c2cc([N+](=O)[O-])ccc2O)cc1,MTT,,62.8 µM
COC(=O)/C=C1\S/C(=N\C(=O)c2ccc3ccccc3c2)N(C2CCCCC2)C1=O,,48 h,12.2 µM
COCCCOc1ccnc(COc2ccc(NC(=O)Nc3ccc(OC)cc3)cc2)c1C,MTT,72 h,12.7 µM
CCN(CC)C(=S)NC(=O)c1ccc2ccccc2c1,,48 h,5.07 µM
CC(=O)O[C@H]1C(=O)[C@@]2(C)[C@H]([C@H](OC(=O)c3ccccc3)[C@]3(O)C[C@H](OC(=O)[C@H](O)[C@@H](NC(=O)c4ccccc4)c4ccccc4)C(C)=C1C3(C)C)[C@]1(OC(C)=O)CO[C@@H]1C[C@@H]2O,fluorescence,72 h,0.0019 µM
COc1c(C)cnc(COc2ccc(NC(=O)Nc3cc(F)cc(F)c3)cc2)c1C,MTT,72 h,10.8 µM
COc1cccc2c3c(c[n+](C)c12)sc1cccc(F)c13,MTT,72 h,6.8 µM
COC(=O)c1cc2ccc(O)cc2oc1=O,MTT,36 h,> 20 µM
COC(=O)c1ccc(-n2nc(SC)nc2N)cc1,MTT,,39.1 µM
CC(=O)Oc1ccc2oc(=O)cc(CSC(C)=O)c2c1,MTT,36 h,> 20 µM
COc1cc([C@@H]2c3cc4c(cc3[C@@H](O[C@@H]3O[C@@H]5CO[C@@H](C)O[C@H]5[C@H](O)[C@H]3O)[C@H]3COC(=O)[C@H]23)OCO4)cc(OC)c1O,MTS,24 h,29.6 µM
O=Cc1ccc(CO)o1,WST-1,48 h,83.1 µM
CC1=C(O)C(=O)C=C2C1=CC=C1[C@@]2(C)CC[C@@]2(C)[C@@H]3C[C@](C)(C(=O)OCCCCCCCCO)CC[C@]3(C)CC[C@]12C,MTT,48 h,0.58 µM
O=C1Nc2c(C(F)(F)F)cccc2[C@@]1(c1ccc(O)cc1)c1ccc(OC(F)(F)F)cc1,resazurin,7 days,0.093 µM
NC(=O)NOCCCC[P+](c1ccccc1)(c1ccccc1)c1ccccc1,imaging,,> 600 µM
COc1c(C)cnc(COc2ccc(NC(=O)Nc3cccc(C(F)(F)F)c3)cc2)c1C,MTT,72 h,12.5 µM
COc1ccc(O)c(/C=N/c2nc(SC)nn2-c2ccc(C(=O)O)cc2)c1,MTT,,55.3 µM
COc1c(C)cnc(COc2ccc(NC(=O)Nc3ccc(F)cc3)cc2)c1C,MTT,72 h,12.7 µM
O=C(NC(=S)Nc1ccc([N+](=O)[O-])cc1)c1ccc2ccccc2c1,,48 h,6.09 µM
CC(=O)c1ccc(-c2cccc(NC(=O)CCc3cccc4c3B(O)OC4)c2)cc1,ATP luminescence,72 h,0.28 µM
CC(=O)OCCOC(=O)[C@]1(C)CC[C@]2(C)CC[C@]3(C)C4=CC=C5C(=CC(=O)C(O)=C5C)[C@]4(C)CC[C@@]3(C)[C@@H]2C1,MTT,48 h,0.47 µM
CSc1nc(/N=C/c2ccc(O)cc2)n(-c2ccc(C(=O)O)cc2)n1,MTT,,68.1 µM
COCCCOc1ccnc(COc2ccc(NC(=O)Nc3cccc(C(F)(F)F)c3)cc2)c1C,MTT,72 h,8.81 µM
CC(=O)SCc1cc(=O)oc2ccc(O)cc12,MTT,36 h,> 20 µM
O=C(/N=C1\SCC(=O)N1C1CCCCC1)c1ccc2ccccc2c1,,48 h,9.12 µM
COCCCOc1ccnc(COc2ccc(NC(=O)Nc3ccc(F)cc3)cc2)c1C,MTT,72 h,6.44 µM
CSc1nc(/N=C/c2cc(C)ccc2O)n(-c2ccc(C(=O)O)cc2)n1,MTT,,43.9 µM
